This note sets out measurements from ChEMBL document CHEMBL1136721, “QSAR and classification of murine and human soluble epoxide hydrolase inhibition by urea-like compounds” (J Med Chem, 2003).

Assay [1] concerns the target T1, Bifunctional epoxide hydrolase 2 (Mus musculus, UniProt P34914).
T1 sequence (P34914 whole entry): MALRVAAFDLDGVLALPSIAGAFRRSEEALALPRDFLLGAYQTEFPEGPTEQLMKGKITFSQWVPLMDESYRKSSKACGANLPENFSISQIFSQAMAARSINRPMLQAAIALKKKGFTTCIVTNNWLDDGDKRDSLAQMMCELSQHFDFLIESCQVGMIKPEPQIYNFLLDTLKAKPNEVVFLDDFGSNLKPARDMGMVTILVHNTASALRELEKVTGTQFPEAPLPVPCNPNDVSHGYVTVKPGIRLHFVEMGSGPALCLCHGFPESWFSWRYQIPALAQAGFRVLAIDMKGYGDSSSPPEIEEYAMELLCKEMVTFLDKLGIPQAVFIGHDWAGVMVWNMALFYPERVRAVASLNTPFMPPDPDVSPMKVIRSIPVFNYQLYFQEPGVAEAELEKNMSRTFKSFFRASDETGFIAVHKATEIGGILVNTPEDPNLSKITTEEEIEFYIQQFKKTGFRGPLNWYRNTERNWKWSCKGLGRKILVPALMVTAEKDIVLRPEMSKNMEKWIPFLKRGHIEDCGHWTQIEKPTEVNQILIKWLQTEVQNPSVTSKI
As to the kind of experiment: Inhibitory activity against murine soluble epoxide hydrolase; N/A = could not be determined because of above the highest concentration (500 uM) of inhibitor tested. The method, boiled down:
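Mouse sEH expressed in baculovirus and affinity-purified (at least 97% pure by SDS-PAGE, no esterase or glutathione transferase activity). 0.10 µM enzyme held with inhibitor 5 min at 30 °C in pH 7.4 sodium phosphate buffer. Then 40 µM racemic 4-nitrophenyl-trans-2,3-epoxy-3-phenylpropyl carbonate added; 4-nitrophenolate followed at 405 nm for 1 min. Done in triplicate up to 500 µM inhibitor. IC50 regressed from at least five points bracketing the midpoint.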

The target in assay [2] is T2, Bifunctional epoxide hydrolase 2 (Homo sapiens, UniProt P34913).
T2 sequence (P34913 whole entry): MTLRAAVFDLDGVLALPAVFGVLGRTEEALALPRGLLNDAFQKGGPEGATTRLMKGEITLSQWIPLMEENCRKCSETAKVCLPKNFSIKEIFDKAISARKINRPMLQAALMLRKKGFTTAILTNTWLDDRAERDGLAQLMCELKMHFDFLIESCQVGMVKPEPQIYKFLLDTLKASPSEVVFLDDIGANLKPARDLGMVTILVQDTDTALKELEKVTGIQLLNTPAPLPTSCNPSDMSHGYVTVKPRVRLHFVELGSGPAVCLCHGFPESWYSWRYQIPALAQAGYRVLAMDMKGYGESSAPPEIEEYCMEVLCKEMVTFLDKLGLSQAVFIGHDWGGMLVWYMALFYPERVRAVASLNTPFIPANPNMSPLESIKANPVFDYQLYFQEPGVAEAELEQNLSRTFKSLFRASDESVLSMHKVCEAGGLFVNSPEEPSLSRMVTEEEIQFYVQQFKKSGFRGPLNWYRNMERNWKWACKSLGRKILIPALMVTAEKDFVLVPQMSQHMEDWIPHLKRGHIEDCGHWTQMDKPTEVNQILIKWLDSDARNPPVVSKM
Briefly: Inhibitory activity against human soluble epoxide hydrolase; N/A = could not be determined because of above the highest concentration (500 uM) of inhibitor tested. Summed up:
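Recombinant human sEH made in baculovirus and affinity-purified (at least 97% pure, no detectable esterase or glutathione transferase activity). 0.20 µM enzyme preincubated with inhibitor for 5 min at 30 °C in pH 7.4 sodium phosphate buffer. Substrate: 40 µM racemic 4-nitrophenyl-trans-2,3-epoxy-3-phenylpropyl carbonate. 4-Nitrophenolate read at 405 nm over 1 min. Triplicate runs; top concentration 500 µM. IC50 by regression of at least five points, with at least two on each side in the linear region.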

The structures appear in SMILES notation.

Regarding `CN(C)C(=O)N(CCCCCC(=O)O)c1ccc(Cl)c(Cl)c1`, the IC50 result in assay [1] and in assay [2] was “Not Active” throughout.

Regarding `CCCCCCNC(=O)NC`, the IC50 entry in assay [2] was “Not Active”.
